Source: ChEMBL document CHEMBL1156869, “Selective inhibitors of the JMJD2 histone demethylases: combined nondenaturing mass spectrometric screening and crystallographic approaches” (J Med Chem, 2010)
Activity calls are given as the source filed them. No cut-off for these calls is given here.

What was measured:
[1] = Inhibition of JMJD2E by ESI-MS binding assay
Method in brief: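 Nondenaturing ESI-MS binding: His-tagged JMJD2E desalted into 15 mM ammonium acetate pH 7.5. Protein (15 μM) mixed with 1 equiv Fe(II) and 1 equiv inhibitor, incubated 30 min at 37 °C, then analysed on a Q-TOF by nanospray. Read-out: ratio of JMJD2E–inhibitor complex to free JMJD2E.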

[2] = Inhibition of JMJD2E by FDH coupled assay
Method in brief: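 Formaldehyde dehydrogenase-coupled demethylation assay with initial rates from NADH production. IC50 determined from these rates; detection limit about 1 μM IC50.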

[3] = Inhibition of JMJD2E by MALDI-TOF assay
[4] = target: T1, Lysine-specific demethylase 4A (Homo sapiens, UniProt O75164); experiment: Inhibition of JMJD2A by MALDI-TOF assay
T1 sequence (O75164 whole entry): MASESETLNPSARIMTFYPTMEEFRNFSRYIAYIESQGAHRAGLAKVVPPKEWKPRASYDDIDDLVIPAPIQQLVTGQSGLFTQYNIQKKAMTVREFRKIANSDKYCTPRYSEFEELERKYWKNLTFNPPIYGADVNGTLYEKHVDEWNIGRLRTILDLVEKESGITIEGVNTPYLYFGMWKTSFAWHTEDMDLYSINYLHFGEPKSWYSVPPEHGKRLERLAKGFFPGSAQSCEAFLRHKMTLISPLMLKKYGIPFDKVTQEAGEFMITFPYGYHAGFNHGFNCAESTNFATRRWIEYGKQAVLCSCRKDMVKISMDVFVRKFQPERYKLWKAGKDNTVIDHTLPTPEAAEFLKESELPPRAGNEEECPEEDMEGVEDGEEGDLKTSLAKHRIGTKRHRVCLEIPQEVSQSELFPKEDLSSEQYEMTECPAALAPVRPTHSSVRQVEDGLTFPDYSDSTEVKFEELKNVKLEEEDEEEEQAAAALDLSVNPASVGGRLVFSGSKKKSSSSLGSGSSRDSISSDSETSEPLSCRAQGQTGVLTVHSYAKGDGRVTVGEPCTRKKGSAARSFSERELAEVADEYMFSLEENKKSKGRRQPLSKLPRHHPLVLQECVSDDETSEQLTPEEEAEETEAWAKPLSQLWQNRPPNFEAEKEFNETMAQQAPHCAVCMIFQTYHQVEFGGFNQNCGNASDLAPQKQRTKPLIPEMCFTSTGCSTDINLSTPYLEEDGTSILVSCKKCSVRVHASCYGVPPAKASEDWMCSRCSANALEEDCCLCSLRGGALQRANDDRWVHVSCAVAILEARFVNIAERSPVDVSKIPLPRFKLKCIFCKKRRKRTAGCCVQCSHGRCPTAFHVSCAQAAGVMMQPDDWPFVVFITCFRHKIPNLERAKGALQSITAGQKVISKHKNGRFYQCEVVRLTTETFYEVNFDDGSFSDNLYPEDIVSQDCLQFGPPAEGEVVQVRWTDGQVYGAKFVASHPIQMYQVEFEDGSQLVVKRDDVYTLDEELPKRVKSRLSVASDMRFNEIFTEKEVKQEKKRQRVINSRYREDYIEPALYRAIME
Method in brief: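 Reaction started with 2OG (10 μM) and ARKme3STGGK peptide (10 μM), then 30 min at 37 °C. Quenched with methanol. MALDI-TOF methylation-state intensities gave % demethylation; IC50 from concentration variation.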

[5] = Binding to JMJD2E by nondenaturing ESI-MS, ratio of JMJD2E-inhibitor complex to free JMJD2E
Homo sapiens = species on record: Homo sapiens; experiment: Inhibition of human […] by CODD biochemical assay

Activity [1] | IC50 [2] [µM] | IC50 [3] [µM] | IC50 [4] [µM] | Ratio [5] | Activity (Homo sapiens) | Structure (SMILES)
Active | 16.6 | 25 | 10 | 3.6 |  | O=C(O)C(=O)N[C@H](Cc1ccc(OCc2ccccc2F)cc1)C(=O)O
Active | 185 |  |  | 0.9 |  | CC(C)(C)C(=O)COc1ccc(C[C@@H](NC(=O)C(=O)O)C(=O)O)cc1
Active |  |  |  |  |  | O=C(O)C(=O)N[C@H](Cc1ccc(OC(=O)c2cc3ccccc3s2)cc1)C(=O)O
Active |  |  |  |  |  | O=C(Cc1ccccc1)Oc1ccc(C[C@@H](NC(=O)C(=O)O)C(=O)O)cc1
Active |  |  |  |  |  | O=C(Cc1ccc(Cl)cc1)Oc1ccc(C[C@@H](NC(=O)C(=O)O)C(=O)O)cc1
Active |  |  |  |  |  | Cc1noc(C)c1C(=O)Oc1ccc(C[C@@H](NC(=O)C(=O)O)C(=O)O)cc1
Active |  |  |  |  |  | O=C(O)C(=O)N[C@H](Cc1ccc(OC(=O)c2cccs2)cc1)C(=O)O
Active |  |  |  |  |  | O=C(O)C(=O)N[C@H](Cc1ccc(OC(=O)N2CCOCC2)cc1)C(=O)O
Active | 5.4 | 21 | 12 |  | inactive | O=C(O)C(=O)N[C@H](Cc1ccc(OS(=O)(=O)c2ccc(Br)cc2)cc1)C(=O)O
Active | 326 |  |  | 0.9 |  | O=C(O)C(=O)N[C@H](Cc1ccc(OCCCN2C(=O)c3ccccc3C2=O)cc1)C(=O)O
Active |  |  |  |  |  | CC(C)CC(=O)Oc1ccc(C[C@@H](NC(=O)C(=O)O)C(=O)O)cc1
Active | 37.1 | 76 |  | 1.7 |  | O=C(O)C(=O)N[C@H](Cc1ccc(OCc2ccccc2)cc1)C(=O)O
Active |  |  |  |  |  | CCC(C(=O)Oc1ccc(C[C@@H](NC(=O)C(=O)O)C(=O)O)cc1)c1ccccc1 (some centres not stated)

More lines, now with the values behind:

Structure (SMILES) | Activity [1] | IC50 [2] [µM] | IC50 [3] [µM] | IC50 [4] [µM] | Ratio [5] | Activity (Homo sapiens)
O=C(O)C(=O)N[C@H](Cc1ccc(OCc2ccccc2[N+](=O)[O-])cc1)C(=O)O | Active | 14.7 |  |  | 3.1 | 
O=C(O)C(=O)N[C@H](Cc1ccc(OS(=O)(=O)c2ccc(F)cc2)cc1)C(=O)O | Active | 11.7 | 38 | 20 |  | inactive
O=C(O)C(=O)N[C@H](Cc1ccc(OC(=O)c2cnn(-c3ccc(Cl)cc3)c2C(F)(F)F)cc1)C(=O)O | Active |  |  |  |  | 
Cc1noc(C)c1S(=O)(=O)Oc1ccc(C[C@@H](NC(=O)C(=O)O)C(=O)O)cc1 | Active | 82.9 |  |  | 1 | 
O=C(O)C(=O)N[C@H](Cc1ccc(OC(=O)C2CCCCC2)cc1)C(=O)O | Active |  |  |  |  | 
O=C(O)C(=O)N[C@H](Cc1ccc(OS(=O)(=O)c2ccccc2)cc1)C(=O)O | Active | 14.7 |  |  | 5.7 | 
O=C(O)C(=O)N[C@H](Cc1ccc(OC(=O)c2ccco2)cc1)C(=O)O | Active | 20.1 |  |  | 3.5 | 
CC(C)(C)c1ccc(S(=O)(=O)Oc2ccc(C[C@@H](NC(=O)C(=O)O)C(=O)O)cc2)cc1 | Active | 8.6 | 61 | 13 |  | inactive
O=C(O)C(=O)N[C@H](Cc1ccc(OCC(=O)c2ccc(N3CCCC3)cc2)cc1)C(=O)O | Active | 14.8 | 59 | 13 | 2 | 
